Activity calls are given as the source filed them.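 How the source made its calls: active means compounds whose self-toxic dose exceeds tenfold the dose that restores mitoxantrone killing of resistant cells; inactive means the rest.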
Tested on: Igrov ABCG2 cells + mitoxantrone, trypan blue viability, 3 d
Experiment: ABCG2-mediated mitoxantrone resistance reversal, SAR follow-up, Igrove cells, trypan blue, SAR set 2 (AID 504477)
Summary of the method: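 Technique – trypan blue exclusion with light-microscope cell counting · Test system – ABCG2-expressing Igrove cells · Quantity – 100,000 cells per mL · Timing – 3-day exposure of cells to test compound · Dosing – compound range 1-100 µM · Reagent – mitoxantrone selective agent at one fixed concentration · Measure – compound level halving cell viability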

Compound	CC50
COc1cccc(-c2cc3nc(-c4ccco4)cc(N4CCN(C(C)=O)CC4)n3n2)c1	> 100 µM
CC(=O)N1CCN(c2cc(-c3ccco3)nc3cc(-c4ccccc4)nn23)CC1	> 100 µM
O=C(c1ccoc1)N1CCN(c2cc(-c3ccco3)nc3cc(-c4ccco4)nn23)CC1	> 100 µM
COc1ccc(-c2cc3nc(-c4ccco4)cc(N4CCN(C(=O)c5ccoc5)CC4)n3n2)cc1	> 100 µM
COc1ccccc1-c1cc(N2CCN(C(=O)c3ccoc3)CC2)n2nc(-c3ccccc3)cc2n1	> 7.62 µM (inactive)
CC(=O)N1CCN(c2cc(-c3ccco3)nc3cc(-c4cccc(Cl)c4)nn23)CC1	> 100 µM
